Test results from ChEMBL document CHEMBL3421533, “The Discovery of Orally Bioavailable Tyrosine Threonine Kinase (TTK) Inhibitors: 3-(4-(heterocyclyl)phenyl)-1H-indazole-5-carboxamides as Anticancer Agents” (J Med Chem, 2015).
Active and inactive are the calls of the source. The calls are words filed in the database; no cut-off is given here.

Columns and labels:
[1] = Antitumor activity against human HCT116 cells xenografted in nude mouse assessed as tumor growth inhibition at 30 mg/kg, po qd administered for 21 days measured on day 22 relative to vehicle-treated control; assay type: functional; settings: HCT-116, read-out: TGI
[2] = Cell cycle arrest in human HCT116 cells assessed as 8N cells at 0.05 uM measured at 48 hrs by flow cytometric analysis relative to control; assay type: functional, cell-based; settings: HCT-116
In short: (§1)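 HCT116 cells in 6-well plates were exposed to compound or DMSO for 48 h at 37 °C, 5% CO₂. Cells were trypsinized, fixed in cold 70% ethanol and stained overnight at 4 °C with 50 μg/mL propidium iodide plus RNaseA. DNA content was read by flow cytometry, and 8N and 16N fractions were normalized to the DMSO control.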

[3] = Cell cycle arrest in human HCT116 cells assessed as 16N cells at 0.05 uM measured at 48 hrs by flow cytometric analysis relative to control; assay type: functional, cell-based; settings: HCT-116; in short: as §1
[4] = Cell cycle arrest in human HCT116 cells assessed as 8N cells at 0.1 uM measured at 48 hrs by flow cytometric analysis relative to control; assay type: functional, cell-based; settings: HCT-116; in short: as §1
[5] = Cell cycle arrest in human HCT116 cells assessed as 16N cells at 0.1 uM measured at 48 hrs by flow cytometric analysis relative to control; assay type: functional, cell-based; settings: HCT-116; in short: as §1
[6] = Cell cycle arrest in human HCT116 cells assessed as 8N cells at 0.2 uM measured at 48 hrs by flow cytometric analysis relative to control; assay type: functional, cell-based; settings: HCT-116; in short: as §1
[7] = Cell cycle arrest in human HCT116 cells assessed as 16N cells at 0.2 uM measured at 48 hrs by flow cytometric analysis relative to control; assay type: functional, cell-based; settings: HCT-116; in short: as §1
[8] = Cell cycle arrest in human HCT116 cells assessed as 8N cells at 0.5 uM measured at 48 hrs by flow cytometric analysis relative to control; assay type: functional, cell-based; settings: HCT-116; in short: as §1
[9] = Cell cycle arrest in human HCT116 cells assessed as 16N cells at 0.5 uM measured at 48 hrs by flow cytometric analysis relative to control; assay type: functional, cell-based; settings: HCT-116; in short: as §1
[10] = Cell cycle arrest in human HCT116 cells assessed as 8N cells at 1 uM measured at 48 hrs by flow cytometric analysis relative to control; assay type: functional, cell-based; settings: HCT-116; in short: as §1
[11] = Cell cycle arrest in human HCT116 cells assessed as 16N cells at 1 uM measured at 48 hrs by flow cytometric analysis relative to control; assay type: functional, cell-based; settings: HCT-116; in short: as §1
[12] = Cell cycle arrest in human HCT116 cells assessed as 8N cells at 3 uM measured at 48 hrs by flow cytometric analysis relative to control; assay type: functional, cell-based; settings: HCT-116; in short: as §1
[13] = Cell cycle arrest in human HCT116 cells assessed as 16N cells at 3 uM measured at 48 hrs by flow cytometric analysis relative to control; assay type: functional, cell-based; settings: HCT-116; in short: as §1
HCT-116 [14] = assay: Induction of cytokinesis with gain or loss in chromosomes in human HCT116 cells at 500 nM after 28 hrs by DAPI-staining based fluorescence microscopic analysis; assay type: functional, cell-based
HCT-116 [15] = assay: Cytotoxicity against human HCT116 cells assessed as decrease in cell viability after 24 hrs; assay type: functional, cell-based
HCT-116 [16] = assay: Induction of apoptosis in human HCT116 cells assessed as induction of PARP cleavage after 24 hrs; assay type: functional, cell-based
[17] = Induction of apoptosis in human HCT116 cells assessed as upregulation of phospho-H2AX level after 24 hrs; assay type: functional, cell-based; settings: HCT-116
[18] = Induction of apoptosis in human HCT116 cells assessed as upregulation of p53 level after 24 hrs; assay type: functional, cell-based; settings: HCT-116
[19] = target: T1, Dual specificity protein kinase TTK (Homo sapiens, UniProt P33981); assay: Inhibition of amino terminal GST-fused full length human TTK using His6-SUMO-TTK-N as substrate preincubated for 15 mins prior to ATP addition by indirect ELISA detection system
T1 sequence (P33981 whole entry): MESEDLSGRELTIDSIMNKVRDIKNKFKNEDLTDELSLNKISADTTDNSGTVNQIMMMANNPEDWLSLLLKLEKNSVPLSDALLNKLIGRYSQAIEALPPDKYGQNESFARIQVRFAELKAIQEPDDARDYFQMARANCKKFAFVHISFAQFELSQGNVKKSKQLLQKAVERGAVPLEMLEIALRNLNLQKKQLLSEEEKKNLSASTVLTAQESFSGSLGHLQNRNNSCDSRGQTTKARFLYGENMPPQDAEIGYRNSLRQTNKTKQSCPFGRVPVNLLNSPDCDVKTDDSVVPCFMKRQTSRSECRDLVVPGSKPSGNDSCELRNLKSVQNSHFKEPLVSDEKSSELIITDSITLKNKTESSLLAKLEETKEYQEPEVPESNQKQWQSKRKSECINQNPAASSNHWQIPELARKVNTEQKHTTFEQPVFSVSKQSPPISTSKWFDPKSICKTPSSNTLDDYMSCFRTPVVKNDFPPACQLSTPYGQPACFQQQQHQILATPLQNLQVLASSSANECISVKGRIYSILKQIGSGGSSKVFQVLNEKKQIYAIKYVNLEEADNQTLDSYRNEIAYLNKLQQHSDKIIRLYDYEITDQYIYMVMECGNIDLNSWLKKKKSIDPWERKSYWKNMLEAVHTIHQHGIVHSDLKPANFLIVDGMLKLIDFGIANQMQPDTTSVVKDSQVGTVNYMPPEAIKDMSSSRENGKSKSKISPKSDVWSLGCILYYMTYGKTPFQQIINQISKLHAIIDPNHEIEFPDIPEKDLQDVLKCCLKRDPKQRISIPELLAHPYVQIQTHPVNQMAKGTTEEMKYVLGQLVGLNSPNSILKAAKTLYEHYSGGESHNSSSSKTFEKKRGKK

MDA-MB-468 = assay: Cytotoxicity against human MDA-MB-468 cells after 5 days by sulforhodamine B assay; assay type: functional
In short: (§2)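 Cancer lines were seeded at 800–6000 cells per well according to growth rate, 24 h before compound overlay. After culture, cells were fixed in situ and stained with sulforhodamine B. GI50 values were derived by curve fitting.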

[20] = Cytotoxicity against human OVCAR3 cells after 5 days by sulforhodamine B assay; assay type: functional, OVCAR-3
[21] = target: Aurora kinase B/Inner centromere protein (Homo sapiens, UniProt Q96GD4); assay: Inhibition of AURKB/INCENP (unknown origin) preincubated for 15 mins prior to ATP addition by FRET-based homogenous assay; assay type: protein-complex assay
Sequence of Aurora kinase B/Inner centromere protein (Q96GD4 whole entry): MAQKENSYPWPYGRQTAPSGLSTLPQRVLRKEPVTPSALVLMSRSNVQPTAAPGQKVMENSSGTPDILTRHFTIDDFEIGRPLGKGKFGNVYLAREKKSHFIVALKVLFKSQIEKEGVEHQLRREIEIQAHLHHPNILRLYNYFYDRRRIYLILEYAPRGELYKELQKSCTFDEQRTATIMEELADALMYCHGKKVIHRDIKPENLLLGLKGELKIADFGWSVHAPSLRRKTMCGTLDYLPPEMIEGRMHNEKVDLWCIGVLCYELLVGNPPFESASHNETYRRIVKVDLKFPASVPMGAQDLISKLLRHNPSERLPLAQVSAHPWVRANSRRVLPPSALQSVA
Sequence of Aurora kinase B/Inner centromere protein (Q9NQS7 whole entry, further chain): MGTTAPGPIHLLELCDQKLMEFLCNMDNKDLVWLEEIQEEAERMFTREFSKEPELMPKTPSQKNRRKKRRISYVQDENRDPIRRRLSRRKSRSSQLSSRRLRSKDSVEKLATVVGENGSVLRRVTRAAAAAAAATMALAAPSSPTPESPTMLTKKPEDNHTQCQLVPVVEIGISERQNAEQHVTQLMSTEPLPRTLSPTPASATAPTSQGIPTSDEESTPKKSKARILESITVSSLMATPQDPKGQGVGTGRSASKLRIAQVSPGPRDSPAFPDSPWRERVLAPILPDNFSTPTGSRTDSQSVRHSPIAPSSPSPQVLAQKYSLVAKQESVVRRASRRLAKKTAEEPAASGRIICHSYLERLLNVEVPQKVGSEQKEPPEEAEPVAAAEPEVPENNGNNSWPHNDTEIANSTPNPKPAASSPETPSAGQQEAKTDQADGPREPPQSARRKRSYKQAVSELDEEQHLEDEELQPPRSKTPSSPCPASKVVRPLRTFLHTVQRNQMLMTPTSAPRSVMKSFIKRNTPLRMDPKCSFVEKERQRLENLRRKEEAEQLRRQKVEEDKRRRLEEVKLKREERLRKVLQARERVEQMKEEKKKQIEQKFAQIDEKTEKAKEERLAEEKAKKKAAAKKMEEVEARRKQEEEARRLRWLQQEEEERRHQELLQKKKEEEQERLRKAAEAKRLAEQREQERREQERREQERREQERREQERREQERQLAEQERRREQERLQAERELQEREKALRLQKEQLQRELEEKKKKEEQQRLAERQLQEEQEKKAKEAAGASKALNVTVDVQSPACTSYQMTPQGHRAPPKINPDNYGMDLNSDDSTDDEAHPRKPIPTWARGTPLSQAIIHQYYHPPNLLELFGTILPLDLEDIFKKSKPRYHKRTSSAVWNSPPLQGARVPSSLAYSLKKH
In short: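 The enzyme was AURKB/INCENP in a FRET-based homogeneous assay run to kit specifications, with ATP at 128 μM. […] Each IC50 came from a single determination, reported with its standard fitting error.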

Cytochrome P450 3A4 = Cytochrome P450 3A4 (Homo sapiens, UniProt P08684); assay: Inhibition of human CYP3A4 using BFC as substrate preincubated for 10 mins followed by enzyme/substrate addition measured after 30 mins by fluorescence assay; assay type: ADME
Sequence of Cytochrome P450 3A4 (P08684 whole entry): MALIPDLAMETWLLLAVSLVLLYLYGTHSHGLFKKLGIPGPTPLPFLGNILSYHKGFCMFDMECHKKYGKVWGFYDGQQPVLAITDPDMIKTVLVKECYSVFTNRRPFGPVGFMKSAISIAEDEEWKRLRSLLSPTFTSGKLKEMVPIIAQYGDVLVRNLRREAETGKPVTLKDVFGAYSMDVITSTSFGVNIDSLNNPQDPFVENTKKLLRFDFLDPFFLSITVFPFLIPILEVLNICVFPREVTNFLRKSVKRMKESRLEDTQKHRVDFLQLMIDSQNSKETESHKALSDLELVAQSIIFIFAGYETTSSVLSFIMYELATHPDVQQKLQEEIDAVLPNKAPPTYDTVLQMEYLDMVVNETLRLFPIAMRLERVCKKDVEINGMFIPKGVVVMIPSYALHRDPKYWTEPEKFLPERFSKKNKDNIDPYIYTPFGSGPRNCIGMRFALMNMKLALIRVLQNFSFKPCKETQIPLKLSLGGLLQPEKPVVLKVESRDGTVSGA

Mus musculus [22] = assay: Cmax in athymic CD1 nude mouse at 10 mg/kg, po by LC-MS/MS analysis; assay type: ADME, organism-based; parameters: dose 10 mg/kg, route oral; settings: in vivo
Mus musculus [23] = assay: AUCinfinity in athymic CD1 nude mouse at 10 mg/kg, po by LC-MS/MS analysis; assay type: ADME, organism-based, Plasma; parameters: time infinity, dose 10 mg/kg, route oral; settings: in vivo
[24] = Clearance in Sprague-Dawley rat at 1 mg/kg, iv by LC-MS/MS analysis; assay type: ADME, organism-based; parameters: dose 1 mg/kg, route intravenous; settings: in vivo
[25] = Half life in Sprague-Dawley rat at 1 mg/kg, iv by LC-MS/MS analysis; assay type: ADME, organism-based; parameters: dose 1 mg/kg, route intravenous; settings: in vivo
[26] = AUCinfinity in Sprague-Dawley rat at 1 mg/kg, iv by LC-MS/MS analysis; assay type: ADME, organism-based; parameters: time infinity, dose 1 mg/kg, route intravenous; settings: plasma
[27] = AUCinfinity in Sprague-Dawley rat at 5 mg/kg, po by LC-MS/MS analysis; assay type: ADME, organism-based; parameters: time infinity, dose 5 mg/kg, route oral; settings: plasma
[28] = Oral bioavailability in Sprague-Dawley rat at 5 mg/kg by LC-MS/MS analysis; assay type: ADME, organism-based; settings: in vivo
[29] = Toxicity in po dosed athymic CD1 nude mouse assessed as body weight loss in excess 20% and deemed moribund administered as qd for 21 days measured 3 times per week during compound dosing; assay type: organism-based; settings: in vivo
[30] = Antitumor activity against human HCT116 cells xenografted in athymic CD1 nude mouse assessed as tumor growth inhibition at 100 mg/kg, po qd administered for 21 days measured 3 times per week during compound dosing relative to vehicle-treated control; assay type: functional; settings: HCT-116, 504 h, read-out: TGI
In short: (§3)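 HCT116 cells (5 million) were injected subcutaneously into the right flank of 6–8 week old female athymic CD-1 nude mice. At a mean tumor volume of 80–120 mm³, mice were randomized (n = 8). Dosing was oral, daily for 21 days, in 10% NMP/40% PEG400/50% DI water, at the MTD and ~2/3 MTD. Tumors were measured three times weekly, volume x²y/2, and TGI was taken against vehicle.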

[31] = Antitumor activity against human HCT116 cells xenografted in athymic CD1 nude mouse assessed as tumor growth inhibition at 150 mg/kg, po qd administered for 21 days measured 3 times per week during compound dosing relative to vehicle-treated control; assay type: functional; settings: HCT-116, 504 h, read-out: TGI; in short: as §3
[32] = target: T1, Dual specificity protein kinase TTK; assay: Inhibition of TTK (unknown origin) using p38 MAPK as substrate by fluorescence assay
[33] = Cytotoxicity against human HCT116 cells after 5 days by sulforhodamine B assay; assay type: functional, HCT-116; in short: as §2
Liver = assay: Half life in mouse liver microsomes at 1 uM by LC-MS analysis; assay type: ADME; settings: microsomes, 1 µM
Liver microsome = assay: Half life in rat liver microsomes at 1 uM by LC-MS analysis; assay type: ADME; settings: microsomes, 1 µM

Cc1cc(N2CCOCC2)ccc1Nc1nc(NC2CCCCC2)c2nc[nH]c2n1
inhibition in vivo at 30 mg/kg [1]: 49%

O=C(N[C@@H](c1ccccn1)C1CC1)c1ccc2[nH]nc(-c3ccc(N4[C@H]5CC[C@H]4CC(O)C5)cc3)c2c1 (stereo in doubt; 75)
Activity [2]: 1%
Activity [3]: 0%
Activity [4]: 1.8%
Activity [5]: 0.2%
Activity [6]: 5.8%
Activity [7]: 1.4%
Activity [8]: 8.3%
Activity [9]: 2.7%
Activity [10]: 7.9%
Activity [11]: 2.3%
Activity [12]: 9.4%
Activity [13]: 2.9%
Activity (HCT-116 [14]): Active
Activity (HCT-116 [15]): Active
Activity (HCT-116 [16]): Active
Activity [17]: Active
Activity [18]: Active

O=C(N[C@H](c1ccccn1)C1CC1)c1ccc2[nH]nc(-c3ccc(N4[C@H]5CC[C@H]4CC(O)C5)cc3)c2c1 (stereo in doubt; 86)
IC50 [19]: 1.6 nM
GI50 (MDA-MB-468): 90 nM
GI50 [20]: 170 nM
IC50 [21]: 790 nM
IC50 (Cytochrome P450 3A4): 1700 nM
Cmax (Mus musculus [22]): 800 ng/mL
AUC (Mus musculus [23]): 1600 ng·h/mL
clearance [24]: 46 mL/min/kg
half-life [25]: 54 min
AUC(0-inf) [26]: 360 ng·h/mL
AUC(0-inf) [27]: 430 ng·h/mL
bioavailability [28]: 24%
MTD at 504 h [29]: 150 mg/kg
inhibition in vivo at 100 mg/kg [30]: 5%
inhibition in vivo at 150 mg/kg [31]: 53%

CC(C)(O)CNc1cc(NC2CCCCC2)nn2c(-c3ccc(C(=O)NC4CC4)cc3)cnc12
IC50 [32]: 13 nM

O=C(N[C@H](c1ccccn1)C1CCCC1)c1ccc2[nH]nc(-c3ccc(N4[C@H]5CC[C@H]4CC(O)C5)cc3)c2c1 (stereo in doubt; 88)
IC50 [19]: 1.8 nM
GI50 [33]: 38 nM
GI50 (MDA-MB-468): 74 nM
GI50 [20]: 130 nM
IC50 [21]: 6600 nM
IC50 (Cytochrome P450 3A4): 800 nM
t1/2 (Liver): 35 min
t1/2 (Liver microsome): 21 min
